Data taken from ChEMBL document CHEMBL1126773, “Synthesis, physicochemical properties, and biological evaluation of N-substituted 2-alkyl-3-hydroxy-4(1H)-pyridinones: orally active iron chelators with clinical potential” (J Med Chem, 1993).

Tests used:
[1] = Logarithm of cumulative stability constant was determined
[2] = Acid dissociation constant (pKa1) was determined; assay type: physicochemical; settings: for pKa: read-out: pKa1
In short: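 Simultaneous spectrophotometric/potentiometric titration of the ligand. Temperature held at 22.5 ± 0.1 °C, ionic strength 0.1 with KNO3. pKa values were obtained by global optimization across titrations at several ligand concentrations.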

[3] = Acid dissociation constant (pKa2) was determined
[4] = Partition coefficient (logD7.4); assay type: physicochemical; settings: octanol/water, pH 7.4
In short: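 Automated filter-probe partitioning between MOPS buffer (50 mM, pH 7.4) and octan-1-ol, each phase pre-equilibrated with the other and purged with nitrogen. UV absorbance was read until stable, then octanol was added in at least 10 aliquots. An estimate came from each addition, giving a mean and standard deviation.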

[5] = Percentage of release of lactic dehydrogenase from rat hepatocytes; assay type: functional, Hepatocyte
In short: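 Primary rat hepatocytes were plated at 1 × 10⁶/dish, pulsed 17 h with human diferric ⁵⁹Fe-transferrin (100 µg/mL), washed, then exposed to chelators in triplicate. LDH was measured in the supernatant at 6 h.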

Rattus norvegicus = organism: Rattus norvegicus; experiment: Percentage of mobilization of iron in 2 hours from rat hepatocytes; assay type: functional, Hepatocyte
[6] = target: Serotransferrin (Homo sapiens) (UniProt P02787); experiment: Percentage of removal of iron from iron-protein-transferrin; assay type: functional; design: concentration or dose not given beside the values
Serotransferrin (Homo sapiens), sequence (P02787 whole entry): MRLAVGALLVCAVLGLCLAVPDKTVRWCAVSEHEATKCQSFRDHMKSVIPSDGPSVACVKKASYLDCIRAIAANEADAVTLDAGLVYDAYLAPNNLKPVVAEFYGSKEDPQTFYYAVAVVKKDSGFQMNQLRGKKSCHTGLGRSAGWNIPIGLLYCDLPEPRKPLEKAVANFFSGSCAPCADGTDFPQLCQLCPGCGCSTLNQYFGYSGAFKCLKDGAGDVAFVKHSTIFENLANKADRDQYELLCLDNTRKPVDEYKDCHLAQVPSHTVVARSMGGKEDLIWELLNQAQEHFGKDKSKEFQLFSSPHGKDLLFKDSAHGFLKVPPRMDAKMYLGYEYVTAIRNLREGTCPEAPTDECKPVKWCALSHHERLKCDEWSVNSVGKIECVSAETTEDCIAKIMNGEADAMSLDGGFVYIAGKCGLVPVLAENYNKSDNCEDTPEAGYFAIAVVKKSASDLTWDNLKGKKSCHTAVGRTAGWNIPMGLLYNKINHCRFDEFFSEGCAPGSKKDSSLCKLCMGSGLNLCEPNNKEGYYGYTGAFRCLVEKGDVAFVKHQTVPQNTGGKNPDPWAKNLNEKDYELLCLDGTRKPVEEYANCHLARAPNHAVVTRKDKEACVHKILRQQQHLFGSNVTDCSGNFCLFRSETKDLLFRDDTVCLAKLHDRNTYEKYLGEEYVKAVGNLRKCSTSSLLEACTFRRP
In short: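 Human transferrin, Fe(III)-loaded (50 μM), was mixed with chelator (100 μM) in MOPS (0.05 M, pH 7.4, 25 °C) with 25 mM NaHCO3. Absorbance at 400–500 nm was scanned every 2 min for 10 min, then every 5 min up to 3 h.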

Equus caballus = organism: Equus caballus; experiment: Percentage of removal of iron from iron-protein-ferritin; assay type: functional; design: concentration or dose not given beside the values
In short: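 Horse spleen ferritin (iron cores equivalent to 450 μM) was incubated with chelator (5 mM) in HEPES (0.1 M, pH 7.2) at 37 °C for up to 36 h. Samples were ultrafiltered to separate the Fe(III) complex, and the filtrate absorbance was read (450 nm; concentrations from ε max).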

Oc1ccccc1O [CATECHOL]
Log beta3 [1]: 44.9
pKa [2]: 9.2
pKa [3]: 13.3

COCC(C)n1ccc(=O)c(O)c1C (stereo not drawn)
logD [4]: -0.26

Cc1c(O)c(=O)ccn1CCC(=O)N(C)C
logD [4]: -1.16

Cc1c(O)c(=O)ccn1CCC(=O)NC(C)C
logD [4]: -0.471

Cc1c(O)c(=O)ccn1CCCN
logD [4]: -2.1

O/N=C/c1ccccn1
Activity [5]: 108%
Log beta3 [1]: 30
Activity (Rattus norvegicus): 108%

CCCCCCn1ccc(=O)c(O)c1C
logD [4]: 1.9

CCCCn1ccc(=O)c(O)c1CC
logD [4]: 1.22

Cc1c(O)c(=O)ccn1C(C)C
Activity [6]: 51%
logD [4]: 0.0492
Activity (Equus caballus): 26%

CCCn1ccc(=O)c(O)c1C
Activity [6]: 52%
Activity [5]: 105%
Activity (Equus caballus): 28%
Log beta3 [1]: 37.7
Activity (Rattus norvegicus): 252%
pKa [2]: 3.62
pKa ([3]; pKa2): 9.92

CCc1c(O)c(=O)ccn1CCO
logD [4]: -0.658

CCCn1ccc(=O)c(O)c1CC
logD [4]: 0.702

Cc1c(O)c(=O)ccn1C [DEFERIPRONE]
Activity [6]: 54%
logD [4]: -0.77
Activity (Equus caballus): 34%
Log beta3 [1]: 37.2

CCc1c(O)c(=O)ccn1C
logD [4]: -0.205

CCOCCCn1ccc(=O)c(O)c1CC
logD [4]: 0.716

CCc1nccc(O)c1O
logD [4]: 0.0453

CCNC(=O)CCn1ccc(=O)c(O)c1C
logD [4]: -0.818

CCCCCCCCn1ccc(=O)c(O)c1C
logD [4]: 2.88

CCCNC(=O)CCn1ccc(=O)c(O)c1C
logD [4]: -0.396

CCN(C)C(=O)CCn1ccc(=O)c(O)c1C
logD [4]: -0.686

CCOCCCn1ccc(=O)c(O)c1C
Activity [6]: 49%
logD [4]: 0.121

CCc1c(O)c(=O)ccn1C(C)C
logD [4]: 0.732

COCCn1ccc(=O)c(O)c1C
Activity [6]: 55%
logD [4]: -0.409
Activity (Equus caballus): 28%

CCn1cccc(O)c1=O
Activity [5]: 102%
Log beta3 [1]: 32
Activity (Rattus norvegicus): 115%

CCCCCCn1ccc(=O)c(O)c1CC
logD [4]: 2.28

CC(=O)NO [ACETOHYDROXAMIC ACID]
Log beta3 [1]: 28.3
pKa ([3]; pKa2): 9.4

CCCCCn1ccc(=O)c(O)c1C
logD [4]: 1.24

Oc1ccncc1O
pKa1 [2]: 3.6
pKa [2]: 3.34
pKa2 [3]: 9.6
pKa ([3]; pKa2): 9.01

CCc1c(O)c(=O)ccn1CC
logD [4]: 0.25

Cc1c(O)c(=O)ccn1CCCO
logD [4]: -0.879

Cc1c(O)c(=O)ccn1CCO
Activity [6]: 47%
logD [4]: -1.1
Activity (Equus caballus): 29%

Cc1c(O)c(=O)ccn1CCCC(=O)O
Activity [6]: 53%
Activity (Equus caballus): 12%

Oc1cccc2cccnc12 [OXYQUINOLINE]
Activity [5]: 260%
Log beta3 [1]: 37
Activity (Rattus norvegicus): 110%

Cc1c(O)c(=O)ccn1CCCCO
logD [4]: -0.742

CC(=O)N(O)CCCCCNC(=O)CCC(=O)N(O)CCCCCNC(=O)CCC(=O)N(O)CCCCCN
Activity [6]: 5%
Activity (Equus caballus): 11%

CCN(CC)C(=O)CCn1ccc(=O)c(O)c1C
logD [4]: -0.361

Cc1nccc(O)c1O
logD [4]: -0.495
Log beta3 [1]: 37.2
pKa [2]: 3.7
pKa ([3]; pKa2): 9.76

CCn1ccc(=O)c(O)c1C
logD [4]: -0.31
Log beta3 [1]: 37.7
pKa [2]: 3.65
pKa ([3]; pKa2): 9.88

CNC(=O)CCn1ccc(=O)c(O)c1C
logD [4]: -1.1

CCCCn1ccc(=O)c(O)c1C
Activity [6]: 52%
logD [4]: 0.703
pKa [2]: 3.62
pKa ([3]; pKa2): 9.87

CCc1c(O)c(=O)ccn1CCOC
logD [4]: 0.0414

Cc1c(O)c(=O)ccn1CCN
Activity [6]: 56%
logD [4]: -1.55
Activity (Equus caballus): 23%
